According to ChEMBL document CHEMBL3867423, “New imidazolidineiminothione derivatives: Synthesis, spectral characterization and evaluation of antitumor, antiviral, antibacterial and antifungal activities” (Eur J Med Chem, 2016):
Converted amounts (≈) assume the structure as drawn.

How the values were obtained:
[1] = test system: Micrococcus luteus; assay: Antibacterial activity against Sarcina lutea after 24 hrs by two-fold serial dilution method; assay type: functional
Summary of the method: (§1)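 Two-fold serial dilutions of DMSO stock in adjusted Mueller-Hinton broth, final 100 to 0.78 µg/ml. Bacteria pre-grown in nutrient broth, fungi in malt extract broth (48 h). Each 5 ml tube given 0.1 ml inoculum (1×10⁸ CFU/ml bacteria, 1×10⁶ CFU/ml fungi), incubated 37 °C 24 h. MIC taken as lowest concentration with no growth; triplicate, averaged.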

[2] = test system: Bacillus pumilus; assay: Antibacterial activity against Bacillus pumilus at 5 mg after 24 hrs by agar well diffusion assay; assay type: functional; conditions: read-out: DIZ
Summary of the method: (§2)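 Agar well diffusion. 100 µL inoculum (1×10⁸ CFU/mL bacteria, 1×10⁶ CFU/mL yeast) spread on nutrient agar (bacteria) or Sabouraud dextrose agar (fungi). 10 mm wells loaded with 100 µL of 5 mg/mL compound in DMSO. DMSO as negative control. Erythromycin (bacteria) or […] (fungi) at 5 mg/ml as standards. Plates incubated 24 h at 37 °C. Inhibition zone diameter (mm) measured, mean of triplicate.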

[3] = test system: Bacillus pumilus; assay: Antibacterial activity against Bacillus pumilus after 24 hrs by two-fold serial dilution method; assay type: functional; summary of the method: as §1
[4] = Cytotoxicity against human HepG2 cells assessed as decrease in cell viability after 48 hrs by SRB assay; assay type: functional, cell-based
Summary of the method: (§3)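 SRB assay. Cells seeded at 10⁴ per well and allowed to attach for 24 h. Exposed to 0, 5, 12.5, 25 and 50 µg/mL, triplicate wells per dose, for 48 h at 37 °C in 5% CO₂. Cells fixed and SRB-stained; excess dye removed with acetic acid, bound dye recovered in Tris-EDTA and read on an ELISA reader. IC50 read from the surviving-fraction curve.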

[5] = test system: Candida albicans; assay: Antifungal activity against Candida albicans IMRU 3669 after 24 hrs by two-fold serial dilution method; assay type: functional; conditions: IMRU 3669, 24 h; summary of the method: as §1
[6] = Cytotoxicity against human PC3 cells assessed as decrease in cell viability after 48 hrs by SRB assay; assay type: functional, cell-based; conditions: pc-3; summary of the method: as §3
[7] = test system: Micrococcus luteus; assay: Antibacterial activity against Micrococcus luteus ATCC 10240 after 24 hrs by two-fold serial dilution method; assay type: functional; conditions: ATCC 10240, 24 h; summary of the method: as §1
[8] = test system: Hepatovirus A; assay: Antiviral activity against Hepatitis A virus infected in African green monkey Vero cells by plaque formation assay; assay type: functional; set-up: concentration or dose not given beside the values
[9] = test system: Candida albicans; assay: Antifungal activity against Candida albicans IMRU 3669 at 5 mg after 24 hrs by agar well diffusion assay; assay type: functional; conditions: IMRU 3669, 24 h, read-out: DIZ; summary of the method: as §2
[10] = test system: Coxsackievirus B4; assay: Antiviral activity against human Coxsackie virus B4 infected in African green monkey Vero cells by plaque formation assay; assay type: functional; set-up: concentration or dose not given beside the values
[11] = test system: Pseudomonas aeruginosa; assay: Antibacterial activity against Pseudomonas aeruginosa ATCC 25619 at 5 mg after 24 hrs by agar well diffusion assay; assay type: functional; conditions: ATCC 25619, 24 h, read-out: DIZ; summary of the method: as §2
[12] = test system: Pseudomonas aeruginosa; assay: Antibacterial activity against Pseudomonas aeruginosa ATCC 25619 after 24 hrs by two-fold serial dilution method; assay type: functional; conditions: ATCC 25619, 24 h; summary of the method: as §1
[13] = test system: Bacillus subtilis; assay: Antibacterial activity against Bacillus subtilis NCTC 10400 at 5 mg after 24 hrs by agar well diffusion assay; assay type: functional; conditions: NCTC 10400, 24 h, read-out: DIZ; summary of the method: as §2
[14] = test system: Aspergillus niger; assay: Antifungal activity against Aspergillus niger at 5 mg after 24 hrs by agar well diffusion assay; assay type: functional; conditions: read-out: DIZ; summary of the method: as §2
[15] = Antifungal activity against Penicillium chrysogenum at 5 mg after 24 hrs by agar well diffusion assay; assay type: functional; summary of the method: as §2
[16] = Cytotoxicity against human HCT116 cells assessed as decrease in cell viability after 48 hrs by SRB assay; assay type: functional, cell-based; conditions: hct-116; summary of the method: as §3
[17] = test system: Micrococcus luteus; assay: Antibacterial activity against Sarcina lutea at 5 mg after 24 hrs by agar well diffusion assay; assay type: functional; conditions: read-out: DIZ; summary of the method: as §2
[18] = Cytotoxicity against human MCF7 cells assessed as decrease in cell viability after 48 hrs by SRB assay; assay type: functional, cell-based; set-up: unit not given here; summary of the method: as §3
[19] = test system: Human alphaherpesvirus 1; assay: Antiviral activity against HSV1 infected in African green monkey Vero cells by plaque formation assay; assay type: functional; set-up: concentration or dose not given beside the values
[20] = test system: Micrococcus luteus; assay: Antibacterial activity against Micrococcus luteus ATCC 10240 at 5 mg after 24 hrs by agar well diffusion assay; assay type: functional; conditions: ATCC 10240, 24 h, read-out: DIZ; summary of the method: as §2
[21] = test system: Escherichia coli; assay: Antibacterial activity against Escherichia coli ATCC 10536 at 5 mg after 24 hrs by agar well diffusion assay; assay type: functional; conditions: ATCC 10536, 24 h, read-out: DIZ; summary of the method: as §2

Work on `COc1ccc(OC)c(N2C(=O)N(c3ccc(SC)cc3)C(=N)C2=S)c1` yielded an MIC [1] of 6.25 µg/mL (≈ 16.1 µM), a zone of inhibition at 5000 µg/disc [2] of 20 mm and an MIC [3] of 6.25 µg/mL (≈ 16.1 µM). It also gave an IC50 [4] of 0.029 µg, an MIC [5] of 6.25 µg/mL (≈ 16.1 µM) and an IC50 [6] of 0.047 µg. The MIC [7] was 6.25 µg/mL (≈ 16.1 µM), the Activity [8] was 0% and the zone of inhibition at 5000 µg/disc [9] was 27 mm. For the same compound, the Activity [10] was 18.5%, the zone of inhibition at 5000 µg/disc [11] was 25 mm and the MIC [12] was 0.78 µg/mL (≈ 2.01 µM). For the same compound, the zone of inhibition at 5000 µg/disc [13] was 29 mm, the zone of inhibition at 5000 µg/disc [14] was 20 mm and the inhibition zone (IZ) [15] was 22 mm. It also gave an IC50 [16] of 0.05 µg, a zone of inhibition at 5000 µg/disc [17] of 31 mm and an IC50 [18] of 0.028. It also gave an Activity [19] of 85.7%, a zone of inhibition at 5000 µg/disc [20] of 17 mm and a zone of inhibition at 5000 µg/disc [21] of 29 mm.
`CSc1ccc(N2C(=N)C(=S)N(c3cc(Cl)cc(Cl)c3)C2=O)cc1` gave an MIC [1] of 6.25 µg/mL (≈ 15.8 µM), a zone of inhibition at 5000 µg/disc [2] of 25 mm and an MIC [3] of 6.25 µg/mL (≈ 15.8 µM). The IC50 [4] was 0.029 µg, the MIC [5] was 6.25 µg/mL (≈ 15.8 µM) and the IC50 [6] was 0.049 µg. For the same compound, the MIC [7] was 6.25 µg/mL (≈ 15.8 µM), the Activity [8] was 0% and the zone of inhibition at 5000 µg/disc [9] was 25 mm. It also gave an Activity [10] of 0%, a zone of inhibition at 5000 µg/disc [11] of 21 mm and an MIC [12] of 0.78 µg/mL (≈ 1.97 µM). For the same compound, the zone of inhibition at 5000 µg/disc [13] was 24 mm, the zone of inhibition at 5000 µg/disc [14] was 19 mm and the inhibition zone (IZ) [15] was 20 mm. The IC50 [16] was 0.031 µg, the zone of inhibition at 5000 µg/disc [17] was 26 mm and the IC50 [18] was 0.018. It also gave an Activity [19] of 3.4%, a zone of inhibition at 5000 µg/disc [20] of 18 mm and a zone of inhibition at 5000 µg/disc [21] of 23 mm.
Work on `Cc1ccc(F)cc1N1C(=N)C(=S)N(c2cc(Cl)cc(Cl)c2)C1=O` yielded an MIC [1] of 3.12 µg/mL (≈ 8.16 µM), a zone of inhibition at 5000 µg/disc [2] of 21 mm and an MIC [3] of 6.25 µg/mL (≈ 16.4 µM). It also gave an IC50 [4] of 0.05 µg, an MIC [5] of 6.25 µg/mL (≈ 16.4 µM) and an IC50 [6] of 0.064 µg. For the same compound, the MIC [7] was 6.25 µg/mL (≈ 16.4 µM), the Activity [8] was 20.6% and the zone of inhibition at 5000 µg/disc [9] was 18 mm. The Activity [10] was 31.1%, the zone of inhibition at 5000 µg/disc [11] was 22 mm and the MIC [12] was 3.12 µg/mL (≈ 8.16 µM). It also gave a zone of inhibition at 5000 µg/disc [13] of 20 mm, a zone of inhibition at 5000 µg/disc [14] of 22 mm and an inhibition zone (IZ) [15] of 21 mm. It also gave an IC50 [16] of 0.034 µg, a zone of inhibition at 5000 µg/disc [17] of 24 mm and an IC50 [18] of 0.011. It also gave an Activity [19] of 45.3%, a zone of inhibition at 5000 µg/disc [20] of 20 mm and a zone of inhibition at 5000 µg/disc [21] of 18 mm.
